# Test results from ChEMBL document CHEMBL1240422, “Design, synthesis and biological evaluation of 3,5-diaryl-isoxazoline/isoxazole-pyrrolobenzodiazepine conjugates as potential anticancer agents” (2010).
# The source made the active and inactive calls. No cut-off for these calls is given here.
# What was measured:
# A-375 [1] = assay: Cytotoxicity against human A375 cells at 4 uM after 24 hrs […]; type: functional, cell-based
# A-375 [2] = assay: Cell cycle arrest in human A375 cells assessed as accumulation at G0/G1 phase at 4 uM after 24 hrs using propidium iodide staining by FACS; type: functional
# Method in brief: (§1)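 Treated A375 cells (24 h) were harvested with trypsin-EDTA and fixed in ice-cold 70% ethanol (4 °C, 30 min). After a PBS wash, they were incubated with 1 mg/mL RNase A (37 °C, 30 min) and stained with propidium iodide solution containing trisodium citrate and Triton X-100. DNA content was measured by flow cytometry on 20,000 events. Controls were DMSO-treated.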
# A-375 [3] = assay: Cell cycle arrest in human A375 cells assessed as accumulation at S phase at 4 uM after 24 hrs using propidium iodide staining by FACS; type: functional; method in brief: as §1
# A-375 [4] = assay: Cell cycle arrest in human A375 cells assessed as accumulation at G2/M phase at 4 uM after 24 hrs using propidium iodide staining by FACS; type: functional; method in brief: as §1
# CCRF-CEM = assay: Anticancer activity against human CCRF-CEM cells after 48 hrs by SRB assay; type: functional
# HL-60(TB) = assay: Anticancer activity against human HL-60(TB) cells after 48 hrs by SRB assay; type: functional; conditions: HL-60, 48 h
# K562 = assay: Anticancer activity against human K562 cells after 48 hrs by SRB assay; type: functional; conditions: K562, 48 h
# MOLT-4 = assay: Anticancer activity against human MOLT4 cells after 48 hrs by SRB assay; type: functional; conditions: MOLT-4, 48 h
# RPMI-8226 = assay: Anticancer activity against human RPMI8226 cells after 48 hrs by SRB assay; type: functional; conditions: RPMI-8226, 48 h
# SR = assay: Anticancer activity against human SR cells after 48 hrs by SRB assay; type: functional
# A549 = assay: Anticancer activity against human A549 cells after 48 hrs by SRB assay; type: functional; conditions: A549, 48 h
# Method in brief: (§2)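 Grown in RPMI 1640 with 10% FBS and 2 mM L-glutamine at 37 °C, 5% CO2. Seeded at densities set by doubling time, then preincubated 24 h. Continuous 48 h drug exposure at four concentrations (0.1, 1, 10, 100), triplicate wells. Fixed with cold TCA (final 10%) at 4 °C, 60 min. Stained with 0.4% SRB in 1% acetic acid, eluted with 10 mM Tris base, read at 540/690 nm. Percent growth versus control wells.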
# EKVX = assay: Anticancer activity against human EKVX cells after 48 hrs by SRB assay; type: functional
# HOP-62 = assay: Anticancer activity against human HOP62 cells after 48 hrs by SRB assay; type: functional; conditions: HOP-62, 48 h; method in brief: as §2
# HOP-92 = assay: Anticancer activity against human HOP92 cells after 48 hrs by SRB assay; type: functional; conditions: HOP-92, 48 h
# NCI-H226 = assay: Anticancer activity against human NCI-H226 cells after 48 hrs by SRB assay; type: functional; conditions: NCI-H226, 48 h
# NCI-H23 = assay: Anticancer activity against human NCI-H23 cells after 48 hrs by SRB assay; type: functional; conditions: NCI-H23, 48 h
# NCI-H322M = assay: Anticancer activity against human NCI-H322M cells after 48 hrs by SRB assay; type: functional
# NCI-H460 = assay: Anticancer activity against human NCI-H460 cells after 48 hrs by SRB assay; type: functional; conditions: NCI-H460, 48 h
# NCI-H522 = assay: Anticancer activity against human NCI-H522 cells after 48 hrs by SRB assay; type: functional; conditions: NCI-H522, 48 h
# COLO 205 = assay: Anticancer activity against human COLO205 cells after 48 hrs by SRB assay; type: functional; conditions: COLO 205, 48 h; method in brief: as §2
# HCC 2998 = assay: Anticancer activity against human HCC2998 cells after 48 hrs by SRB assay; type: functional; conditions: HCC 2998, 48 h
# HCT-116 = assay: Anticancer activity against human HCT116 cells after 48 hrs by SRB assay; type: functional; conditions: HCT-116, 48 h
# HCT-15 = assay: Anticancer activity against human HCT15 cells after 48 hrs by SRB assay; type: functional; conditions: HCT-15, 48 h
# HT-29 = assay: Anticancer activity against human HT-29 cells after 48 hrs by SRB assay; type: functional; conditions: HT-29, 48 h
# KM12 = assay: Anticancer activity against human KM12 cells after 48 hrs by SRB assay; type: functional; conditions: KM12, 48 h
# SW-620 = assay: Anticancer activity against human SW620 cells after 48 hrs by SRB assay; type: functional; conditions: SW-620, 48 h
# SF-268 = assay: Anticancer activity against human SF268 cells after 48 hrs by SRB assay; type: functional; conditions: SF-268, 48 h
# SF-539 = assay: Anticancer activity against human SF539 cells after 48 hrs by SRB assay; type: functional; conditions: SF-539, 48 h
# SNB-19 = assay: Anticancer activity against human SNB19 cells after 48 hrs by SRB assay; type: functional; conditions: SNB-19, 48 h
# SNB-75 = assay: Anticancer activity against human SNB75 cells after 48 hrs by SRB assay; type: functional; conditions: SNB-75, 48 h
# U-251 = assay: Anticancer activity against human U251 cells after 48 hrs by SRB assay; type: functional; conditions: U-251, 48 h
# LOX IMVI = assay: Anticancer activity against human LOXIMVI cells after 48 hrs by SRB assay; type: functional
# Malme-3M = assay: Anticancer activity against human MALME-3M cells after 48 hrs by SRB assay; type: functional
# M14 = assay: Anticancer activity against human M14 cells after 48 hrs by SRB assay; type: functional; conditions: M14, 48 h
# SK-MEL-2 = assay: Anticancer activity against human SK-MEL-2 cells after 48 hrs by SRB assay; type: functional; conditions: SK-MEL-2, 48 h
# IGROV-1 = assay: Anticancer activity against human IGROV1 cells after 48 hrs by SRB assay; type: functional; conditions: IGROV-1, 48 h
# OVCAR-3 = assay: Anticancer activity against human OVCAR-3 cells after 48 hrs by SRB assay; type: functional; conditions: OVCAR-3, 48 h
# OVCAR-4 = assay: Anticancer activity against human OVCAR4 cells after 48 hrs by SRB assay; type: functional; conditions: OVCAR-4, 48 h
# OVCAR-5 = assay: Anticancer activity against human OVCAR5 cells after 48 hrs by SRB assay; type: functional; conditions: OVCAR-5, 48 h
# OVCAR-8 = assay: Anticancer activity against human OVCAR8 cells after 48 hrs by SRB assay; type: functional; conditions: OVCAR-8, 48 h
# SK-OV-3 = assay: Anticancer activity against human SKOV3 cells after 48 hrs by SRB assay; type: functional; conditions: SK-OV-3, 48 h
# 786-0 = assay: Anticancer activity against human 786-0 cells after 48 hrs by SRB assay; type: functional; conditions: 786-0, 48 h
# A498 = assay: Anticancer activity against human A498 cells after 48 hrs by SRB assay; type: functional; conditions: A498, 48 h
# ACHN = assay: Anticancer activity against human ACHN cells after 48 hrs by SRB assay; type: functional
# CAKI-1 = assay: Anticancer activity against human Caki1 cells after 48 hrs by SRB assay; type: functional; conditions: CAKI-1, 48 h
# RXF 393 = assay: Anticancer activity against human […] cells after 48 hrs by SRB assay; type: functional; conditions: RXF 393, 48 h
# SN12C = assay: Anticancer activity against human SN12C cells after 48 hrs by SRB assay; type: functional
# TK-10 = assay: Anticancer activity against human TK10 cells after 48 hrs by SRB assay; type: functional; conditions: TK-10, 48 h
# UO-31 = assay: Anticancer activity against human UO31 cells after 48 hrs by SRB assay; type: functional; conditions: UO-31, 48 h
# MCF7 = assay: Anticancer activity against human MCF7 cells after 48 hrs by SRB assay; type: functional; conditions: MCF7, 48 h; method in brief: as §2
# MDA-MB-231 = assay: Anticancer activity against human MDA-MB-231 cells after 48 hrs by SRB assay; type: functional; conditions: MDA-MB-231, 48 h
# [5] = Anticancer activity against human Hs 578T cells after 48 hrs by SRB assay; type: functional
# MDA-MB-435 = assay: Anticancer activity against human MDA-MB-435 cells after 48 hrs by SRB assay; type: functional; conditions: MDA-MB-435, 48 h
# BT-549 = assay: Anticancer activity against human BT549 cells after 48 hrs by SRB assay; type: functional; conditions: BT-549, 48 h
# T47D = assay: Anticancer activity against human T47D cells after 48 hrs by SRB assay; type: functional
# MDA-MB-468 = assay: Anticancer activity against human MDA-MB-468 cells after 48 hrs by SRB assay; type: functional; conditions: MDA-MB-468, 48 h
# DU-145 = assay: Anticancer activity against human DU145 cells after 48 hrs by SRB assay; type: functional; conditions: DU-145, 48 h
# PC-3 = assay: Anticancer activity against human PC3 cells after 48 hrs by SRB assay; type: functional; conditions: PC-3, 48 h; method in brief: as §2
# SK-MEL-28 = assay: Anticancer activity against human SK-MEL-28 cells after 48 hrs by SRB assay; type: functional; conditions: SK-MEL-28, 48 h
# SK-MEL-5 = assay: Anticancer activity against human SK-MEL-5 cells after 48 hrs by SRB assay; type: functional; conditions: SK-MEL-5, 48 h
# UACC-257 = assay: Anticancer activity against human UACC257 cells after 48 hrs by SRB assay; type: functional; conditions: UACC-257, 48 h
# UACC-62 = assay: Anticancer activity against human UACC62 cells after 48 hrs by SRB assay; type: functional; conditions: UACC-62, 48 h
structure (smiles),measurement,setting,value
COc1ccc(/C=C\c2cc(OC)c(OC)c(OC)c2)cc1O [COMBRETASTATIN A4],Activity,A-375 [1],Active
same,Activity,A-375 [2],49.08%
same,Activity,A-375 [3],38.1%
same,Activity,A-375 [4],12.81%
COc1ccc(C2CC(c3cc(OC)c(OC)c(OC)c3)=NO2)cc1OCCCCOc1cc2c(cc1OC)C(=O)N1CCC[C@H]1C=N2 (some centres not stated),GI50,CCRF-CEM,1.41 µM
same,GI50,HL-60(TB),1.9 µM
same,GI50,K562,1.26 µM
same,GI50,MOLT-4,1.85 µM
same,GI50,RPMI-8226,1.43 µM
same,GI50,SR,1.12 µM
same,GI50,A549,2.33 µM
same,GI50,EKVX,3.68 µM
same,GI50,HOP-62,1.68 µM
same,GI50,HOP-92,2.47 µM
same,GI50,NCI-H226,1.67 µM
same,GI50,NCI-H23,1.83 µM
same,GI50,NCI-H322M,3.46 µM
same,GI50,NCI-H460,1.85 µM
same,GI50,NCI-H522,0.61 µM
same,GI50,COLO 205,1.96 µM
same,GI50,HCC 2998,1.58 µM
same,GI50,HCT-116,1.7 µM
same,GI50,HCT-15,2.27 µM
same,GI50,HT-29,2.75 µM
same,GI50,KM12,1.74 µM
same,GI50,SW-620,1.55 µM
same,GI50,SF-268,1.89 µM
same,GI50,SF-539,1.8 µM
same,GI50,SNB-19,1.96 µM
same,GI50,SNB-75,1.71 µM
same,GI50,U-251,1.73 µM
same,GI50,LOX IMVI,1.47 µM
same,GI50,Malme-3M,2.88 µM
same,GI50,M14,1.73 µM
same,GI50,SK-MEL-2,2.03 µM
same,GI50,IGROV-1,1.57 µM
same,GI50,OVCAR-3,1.94 µM
same,GI50,OVCAR-4,2.07 µM
same,GI50,OVCAR-5,3.13 µM
same,GI50,OVCAR-8,2.55 µM
same,GI50,SK-OV-3,3.37 µM
same,GI50,786-0,1.57 µM
same,GI50,A498,1.72 µM
same,GI50,ACHN,2.41 µM
same,GI50,CAKI-1,3.09 µM
same,GI50,RXF 393,1.39 µM
same,GI50,SN12C,1.58 µM
same,GI50,TK-10,3.51 µM
same,GI50,UO-31,2.09 µM
same,GI50,MCF7,1.75 µM
same,GI50,MDA-MB-231,1.15 µM
same,GI50,[5],1.1 µM
same,GI50,MDA-MB-435,3.54 µM
same,GI50,BT-549,1.23 µM
same,GI50,T47D,1.31 µM
same,GI50,MDA-MB-468,1.34 µM
same,GI50,DU-145,0.32 µM
same,GI50,PC-3,0.32 µM
same,GI50,SK-MEL-28,2.07 µM
same,GI50,SK-MEL-5,1.47 µM
same,GI50,UACC-257,2.33 µM
same,GI50,UACC-62,1.52 µM
